# Source: ChEMBL document CHEMBL3414481, “Discovery of highly selective brain-penetrant vasopressin 1a antagonists for the potential treatment of autism via a chemogenomic and scaffold hopping approach” (J Med Chem, 2015)
# Experiments:
# Vasopressin V1a receptor [1] = biological target: T1, Vasopressin V1a receptor (Homo sapiens, UniProt P37288); assay: Displacement of [3H]-vasopressin from human vasopressin 1a receptor expressed in HEK293 cell membranes after 1 hr by scintillation proximity assay
# Method in brief: (§1)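 Radioligand competition binding; affinity reported as Ki.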
# Target sequence in this assay (P37288 whole entry): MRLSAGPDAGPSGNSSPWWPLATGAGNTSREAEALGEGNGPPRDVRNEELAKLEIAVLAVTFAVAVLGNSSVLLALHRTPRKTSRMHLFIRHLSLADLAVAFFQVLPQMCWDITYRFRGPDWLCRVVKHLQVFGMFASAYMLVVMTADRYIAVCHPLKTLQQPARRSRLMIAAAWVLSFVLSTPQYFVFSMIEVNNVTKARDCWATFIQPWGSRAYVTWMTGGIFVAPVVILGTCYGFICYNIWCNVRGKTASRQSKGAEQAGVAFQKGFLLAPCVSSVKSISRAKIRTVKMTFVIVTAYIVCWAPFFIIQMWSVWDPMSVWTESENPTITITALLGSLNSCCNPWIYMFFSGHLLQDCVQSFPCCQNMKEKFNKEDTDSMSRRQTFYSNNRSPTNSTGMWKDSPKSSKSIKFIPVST
# Vasopressin V1a receptor [2] = biological target: Vasopressin V1a receptor (Mus musculus, UniProt Q62463); assay: Displacement of [3H]-vasopressin from mouse vasopressin 1a receptor expressed in HEK293 cell membranes after 1 hr by scintillation proximity assay; method in brief: as §1
# Chain of Vasopressin V1a receptor (Mus musculus, UniProt Q62463) (Q62463 whole entry): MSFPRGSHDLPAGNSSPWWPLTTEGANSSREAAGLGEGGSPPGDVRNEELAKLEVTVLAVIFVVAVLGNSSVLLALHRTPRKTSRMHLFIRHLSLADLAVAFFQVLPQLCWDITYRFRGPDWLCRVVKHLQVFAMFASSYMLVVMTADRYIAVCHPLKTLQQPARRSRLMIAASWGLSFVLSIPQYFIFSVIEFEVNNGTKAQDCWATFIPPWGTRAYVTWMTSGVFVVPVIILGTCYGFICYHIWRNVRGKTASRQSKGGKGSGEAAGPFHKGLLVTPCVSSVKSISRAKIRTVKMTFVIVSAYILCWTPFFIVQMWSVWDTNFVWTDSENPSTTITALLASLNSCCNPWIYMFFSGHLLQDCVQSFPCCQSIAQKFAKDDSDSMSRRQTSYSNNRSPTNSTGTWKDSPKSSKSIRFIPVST
# Vasopressin V1a receptor [3] = biological target: T1, Vasopressin V1a receptor; assay: Antagonist activity at human vasopressin 1a receptor expressed in CHO cells assessed as inhibition of vasopressin-induced calcium flux preincubated for 20 mins followed by vasopressin induction measured for 5 mins by FLIPR assay; format: functional, cell-based
# Method in brief: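 Functional antagonist calcium-flux read-out; value reported as apparent affinity (Kb).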
# Target sequence in this assay (P37288 whole entry, looked up): as the sequence (P37288 whole entry) above
# [4] = Clearance in mouse at 2 mg/kg, iv; format: ADME, organism-based; set-up: dose 2 mg/kg, route intravenous; conditions: in vivo
# [5] = Ratio of drug level in brain to plasma in mouse at 10 mg/kg, po; format: ADME, organism-based; set-up: dose 10 mg/kg, route oral; conditions: read-out: BPR
# [6] = Volume of distribution at steady state in mouse at 2 mg/kg, iv; format: ADME, organism-based; set-up: dose 2 mg/kg, route intravenous; conditions: in vivo, read-out: Vdss
# [7] = Activity at human P-gp assessed as drug transport; format: ADME
# Homo sapiens [8] = organism: Homo sapiens; assay: Selectivity ratio of Ki for human vasopressin V2 receptor to Ki for human vasopressin 1a receptor
# Method in brief: (§2)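 Ratio of the Ki at hV2 or hOTR to the hV1a Ki. Each Ki came from a radioligand competition binding assay.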
# [9] = Solubility of the compound in phosphate buffer at pH 6.5 incubated for 1 hr with stirring followed by 2 hrs of shaking by Lysa assay; format: physicochemical
# Homo sapiens [10] = organism: Homo sapiens; assay: Selectivity ratio of Ki for human oxytocin receptor to Ki for human vasopressin 1a receptor; method in brief: as §2
# Vasopressin V1b receptor = biological target: T2, Vasopressin V1b receptor (Homo sapiens, UniProt P47901); assay: Displacement of [3H]-vasopressin from human vasopressin 1b receptor after 1 hr by scintillation proximity assay
# T2 sequence (P47901 whole entry): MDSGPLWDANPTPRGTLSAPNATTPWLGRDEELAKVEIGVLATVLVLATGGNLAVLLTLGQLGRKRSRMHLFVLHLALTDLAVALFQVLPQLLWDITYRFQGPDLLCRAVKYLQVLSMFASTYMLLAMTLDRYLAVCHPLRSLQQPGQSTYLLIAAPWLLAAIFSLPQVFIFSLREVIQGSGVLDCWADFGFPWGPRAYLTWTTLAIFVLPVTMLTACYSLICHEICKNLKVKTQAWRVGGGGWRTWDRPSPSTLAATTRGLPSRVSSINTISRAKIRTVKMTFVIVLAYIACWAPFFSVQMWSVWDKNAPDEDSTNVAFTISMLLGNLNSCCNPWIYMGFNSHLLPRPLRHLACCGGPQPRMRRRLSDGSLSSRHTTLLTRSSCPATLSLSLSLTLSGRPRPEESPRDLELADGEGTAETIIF
# [11] = Octanol-buffer partition co-efficient, log D of the compound after 24 hrs by high-throughput shake-flask method; format: physicochemical
# Oxytocin receptor = biological target: T3, Oxytocin receptor (Homo sapiens, UniProt P30559); assay: Displacement of [3H]-oxytocin from human oxytocin receptor expressed in HEK cell membranes after 1 hr by scintillation proximity assay; set-up: species or system HEK293
# T3 sequence (P30559 whole entry): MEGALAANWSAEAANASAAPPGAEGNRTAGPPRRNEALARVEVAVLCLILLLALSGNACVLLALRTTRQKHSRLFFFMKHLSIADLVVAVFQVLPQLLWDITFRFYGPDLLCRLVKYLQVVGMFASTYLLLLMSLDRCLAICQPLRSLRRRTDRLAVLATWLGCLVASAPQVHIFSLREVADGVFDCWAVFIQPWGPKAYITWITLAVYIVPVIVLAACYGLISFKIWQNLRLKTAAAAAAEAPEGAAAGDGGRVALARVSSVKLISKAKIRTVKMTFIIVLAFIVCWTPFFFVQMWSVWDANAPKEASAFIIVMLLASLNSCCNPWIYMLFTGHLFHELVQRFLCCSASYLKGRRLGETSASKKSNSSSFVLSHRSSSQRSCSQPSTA
# Vasopressin V2 receptor = Vasopressin V2 receptor (Homo sapiens, UniProt P30518); assay: Displacement of [3H]-vasopressin from human vasopressin V2 receptor expressed in HEK293 cell membranes after 1 hr by scintillation proximity assay
# Chain of Vasopressin V2 receptor (P30518 whole entry): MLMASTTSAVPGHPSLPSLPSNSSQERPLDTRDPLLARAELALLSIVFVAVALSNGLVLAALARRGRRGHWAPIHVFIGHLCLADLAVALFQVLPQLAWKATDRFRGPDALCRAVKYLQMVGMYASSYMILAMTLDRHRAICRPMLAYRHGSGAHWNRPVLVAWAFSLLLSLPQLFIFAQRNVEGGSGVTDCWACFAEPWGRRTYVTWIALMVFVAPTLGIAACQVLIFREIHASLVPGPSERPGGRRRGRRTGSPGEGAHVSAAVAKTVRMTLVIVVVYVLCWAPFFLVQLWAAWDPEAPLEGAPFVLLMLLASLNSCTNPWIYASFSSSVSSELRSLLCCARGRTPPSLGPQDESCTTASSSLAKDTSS
# Mus musculus [12] = assay: Inhibition of arginine vasopressin-induced scratching in ip dosed NMRI mouse administered 30 mins prior to arginine vasopressin challenge measured for 5 mins; format: functional, organism-based
# Method in brief: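 Mice received the compound i.p. at 0.3, 1, 3, 10 or 30 mg/kg or vehicle before centrally given AVP. AVP-induced scratching was scored and expressed as % of maximal response.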
# Mus musculus [13] = assay: Inhibition of arginine vasopressin-induced scratching in icv dosed NMRI mouse administered 5 mins prior to arginine vasopressin challenge measured for 5 mins; format: functional, organism-based
# Method in brief: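 Mice received the compound i.c.v. at three doses or vehicle before centrally given AVP. AVP-induced scratching was scored and expressed as % of maximal response.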
Structure (SMILES),Ki (Vasopressin V1a receptor [1]; read-out: Ki),Ki (Vasopressin V1a receptor [2]; read-out: Ki),Kb (Vasopressin V1a receptor [3]),solubility at 3 h [9],also measured
O=C(c1c[nH]c2cc(Cl)ccc12)N1CCC2(CC1)c1ccccc1CS2(=O)=O,24 nM,5890 nM,11 nM,–,–
CN(C)CCn1cc(C(=O)N2CCC3(CC2)OCc2ccccc23)c2ccc(Cl)cc21 [RO-5028442],–,39 nM,2.6 nM,205 µg/mL,clearance [4]: 91 mL/min/kg; Kp [5]: 1.4; Vd [6]: 5.8 L/kg; Activity [7]: Not Active; Ratio Ki (Homo sapiens [8]): > 30000; Ratio Ki (Homo sapiens [10]): 9890
CCOc1ccc2ccccc2c1C(=O)N1CCC(O)(Cc2ccccc2)CC1,2830 nM,–,–,–,Ki (Vasopressin V1b receptor; read-out: Ki): 12000 nM
CN1CCC[C@H]1Cn1cc(C(=O)N2CCC3(CC2)OCc2ccccc23)c2ccc(Cl)cc21,1 nM,13 nM,0.5 nM,140 µg/mL,clearance [4]: 67 mL/min/kg; Kp [5]: 2; Vd [6]: 2.6 L/kg; Activity [7]: Not Active; Ratio Ki (Homo sapiens [8]): 6070; Ratio Ki (Homo sapiens [10]): 1980
O=C(c1c[nH]c2ccccc12)N1CCC2(CC1)OCc1ccccc12,32 nM,6620 nM,–,17 µg/mL,logD at 24 h [11]: > 3
O=C(c1c[nH]c2cc(Cl)ccc12)N1CCC(n2c(=O)[nH]c3ccccc32)CC1,8 nM,2390 nM,14 nM,–,–
Cc1c(C(=O)N2CCC(O)(Cc3ccccc3)CC2)c2ccccc2n1Cc1ccccc1,295 nM,–,–,–,–
O=C1OC2(CCN(C(=O)c3c[nH]c4cc(Cl)ccc34)CC2)c2ccccc21,5 nM,–,5 nM,–,Ki (Vasopressin V1a receptor [2]; hek293): Not Active
O=C(c1c[nH]c2cc(Cl)ccc12)N1CCC2(CC1)OCc1ccncc12,9 nM,2980 nM,4.2 nM,–,–
CN(C)C(=O)Cn1cc(C(=O)N2CCC3(CC2)OCc2ccccc23)c2ccc(Cl)cc21,–,14 nM,0.1 nM,56 µg/mL,clearance [4]: 40 mL/min/kg; Kp [5]: 0.05; Vd [6]: 1.2 L/kg; Activity [7]: Active
O=C1Nc2ccccc2C2(CCN(C(=O)c3c[nH]c4cc(Cl)ccc34)CC2)O1,–,–,38 nM,–,Ki (Vasopressin V1a receptor [2]; hek293): Not Active
O=C(c1c[nH]c2cc(Cl)ccc12)N1CCC(c2ccccc2)CC1,23 nM,1490 nM,43 nM,–,–
O=C(c1c[nH]c2cc(Cl)ccc12)N1CCC2(CC1)CNc1ccccc12,–,5890 nM,20 nM,–,–
CN1CCC(n2cc(C(=O)N3CCC4(CC3)OCc3ccccc34)c3ccc(Cl)cc32)CC1,4 nM,11 nM,3.3 nM,12 µg/mL,clearance [4]: 52 mL/min/kg; Kp [5]: 1; Vd [6]: 7.2 L/kg; Activity [7]: Not Active; Ratio Ki (Homo sapiens [8]): > 6750; Ratio Ki (Homo sapiens [10]): 1200
O=C(c1cccc2ccccc12)N1CCC(O)(Cc2ccccc2)CC1,6620 nM,–,–,–,–
O=C(c1c[nH]c2cc(Cl)ccc12)N1CCN(c2ccccc2Cl)CC1,118 nM,1970 nM,193 nM,–,–
Cc1c(C(=O)N2CCC3(CC2)OCc2ccccc23)c2ccccc2n1Cc1ccccc1,2 nM,210 nM,3.6 nM,< 1 µg/mL,logD at 24 h [11]: > 3; Ki (Oxytocin receptor; hek293): Not Active; Ki (Vasopressin V2 receptor): 9310 nM
CCOc1ccc2ccccc2c1C(=O)N1CCC2(CC1)OCc1ccccc12,81 nM,–,–,–,Ki (Vasopressin V1b receptor): Not Active
Cc1c(C(=O)N2CCC(O)(Cc3ccccc3)CC2)c2ccccc2n1C(=O)c1ccccc1,3900 nM,–,–,–,–
O=C(c1c[nH]c2cc(Cl)ccc12)N1CCC2(CC1)COc1ccccc12,16 nM,–,72 nM,–,Ki (Vasopressin V1a receptor [2]; hek293): Not Active
CN(C)CCNC(=O)Cn1cc(C(=O)N2CCC3(CC2)OCc2ccccc23)c2ccc(Cl)cc21,2 nM,177 nM,0.7 nM,> 650 µg/mL,clearance [4]: 14 mL/min/kg; Kp [5]: 0.1; Vd [6]: 4.9 L/kg; Activity [7]: Active; Ratio Ki (Homo sapiens [8]): 11800; inhibition (Mus musculus [12]): Dose-dependent effect; Ratio Ki (Homo sapiens [10]): 5690
O=C(c1c[nH]c2cc(Cl)ccc12)N1CCC2(CC1)OCc1ncccc12,39 nM,4820 nM,7.8 nM,–,–
Cc1c(C(=O)N2CCC(O)(Cc3ccccc3)CC2)c2ccccc2n1S(=O)(=O)c1ccccc1,4990 nM,–,–,–,–
O=C(c1cn(C[C@@H]2CCCN2)c2cc(Cl)ccc12)N1CCC2(CC1)OCc1ccccc12,1.4 nM,125 nM,1.4 nM,108 µg/mL,clearance [4]: 32 mL/min/kg; Kp [5]: 0.05; Vd [6]: 6.8 L/kg; Activity [7]: Active; Ratio Ki (Homo sapiens [8]): > 19300; Ratio Ki (Homo sapiens [10]): 1510
COc1ccccc1C(=O)N1CCC(O)(Cc2ccccc2)CC1,–,–,–,–,Ki (Vasopressin V1a receptor [1]; hek293): Not Active
O=C(c1c[nH]c2cc(Cl)ccc12)N1CCC2(CC1)OCc1ccccc12,4 nM,1010 nM,2.9 nM,4 µg/mL,logD at 24 h [11]: 3.7; Activity [7]: Not Active; Ratio Ki (Homo sapiens [8]): > 6750; Ki (Oxytocin receptor; read-out: Ki): 7520 nM; Ki (Vasopressin V2 receptor): > 27000 nM; Ratio Ki (Homo sapiens [10]): 1880
CN1CCN(C(=O)Cn2cc(C(=O)N3CCC4(CC3)OCc3ccccc34)c3ccc(Cl)cc32)CC1,1 nM,41 nM,0.2 nM,193 µg/mL,clearance [4]: 39 mL/min/kg; inhibition (Mus musculus [13]): Dose-dependent effect; Kp [5]: 0.07; Vd [6]: 1.5 L/kg; Ratio Ki (Homo sapiens [8]): > 60000; Ratio Ki (Homo sapiens [10]): 9160
O=C(c1c[nH]c2cc(Cl)ccc12)N1CCC2(CC1)OCc1cccnc12,5 nM,1020 nM,1.8 nM,–,–
